How the values were obtained:
[1] = biological target: T1, Neutrophil elastase (Homo sapiens) (UniProt P08246); experiment: Proteolysis rate constant (Kcat), when mixed with human leukocyte elastase (HLE)enzyme for the conversion of water-soluble compound to fluorescent oil-soluble compound
T1 sequence (whole entry): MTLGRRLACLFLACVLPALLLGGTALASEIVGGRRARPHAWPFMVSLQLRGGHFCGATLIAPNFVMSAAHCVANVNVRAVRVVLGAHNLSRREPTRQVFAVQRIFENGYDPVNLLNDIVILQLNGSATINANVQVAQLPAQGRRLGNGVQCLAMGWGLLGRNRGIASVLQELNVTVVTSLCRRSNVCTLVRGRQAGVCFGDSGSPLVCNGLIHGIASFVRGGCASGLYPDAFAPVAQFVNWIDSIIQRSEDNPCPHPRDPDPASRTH
Outline: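 Human leukocyte elastase (1 unit = 1.2 µg; releases 1 µmol/min p-nitrophenol from N-t-BOC-L-alanine-p-nitrophenyl ester, pH 6.5, 37 °C) in 50 mM NaOAc, 100 mM NaCl, 8 mM NaN3 pH 6.0. Enzyme mixed with 12 µM substrate in buffer under a trace mineral-oil layer, shaken at 37 °C. Released fluorophore extracted into oil, diluted with n-heptane, quantified by absorbance at 424 nm against oil at 272 nm.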

[2] = Ratio of proteolysis rate constant (Kcat) to that of proteolysis constant (Km) was determined
Outline: (§1)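 Porcine pancreatic trypsin (type IX), porcine pancreatic kallikrein, bovine spleen cathepsin B and porcine pancreatic elastase, each enzyme added to 12 µM substrate solution over mineral oil, shaken at 37 °C. Buffers: trypsin 10 mM Tris-HCl pH 7.8; kallikrein 50 mM Tris pH 9.0; cathepsin B 100 mM potassium phosphate pH 6.0; elastase 10 mM Tris-HCl pH 7.5. Released fluorophore in the oil is diluted with n-heptane and quantified at 424 nm against oil absorbance at 272 nm.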

[3] = system: CN(C(=O)[C@@H](CCCCC(=N)N)NC(=O)[C@H](CCCCC(=N)N)NC(=O)OCc1ccccc1)c1ccc(C#C/C=C/c2ccc([N+](=O)[O-])c(O)c2)cc1; experiment: Proteolysis constant (Km), when mixed with Cathepsin B enzyme for the conversion of water-soluble compound to fluorescent oil-soluble compound; outline: as §1
[4] = biological target: T2, Chymotrypsin-like elastase family member 2A (Sus scrofa) (UniProt P08419); experiment: Proteolysis rate constant (Kcat), when mixed with elastase enzyme for the conversion of water-soluble compound to fluorescent oil-soluble compound; outline: as §1
T2 sequence (whole entry): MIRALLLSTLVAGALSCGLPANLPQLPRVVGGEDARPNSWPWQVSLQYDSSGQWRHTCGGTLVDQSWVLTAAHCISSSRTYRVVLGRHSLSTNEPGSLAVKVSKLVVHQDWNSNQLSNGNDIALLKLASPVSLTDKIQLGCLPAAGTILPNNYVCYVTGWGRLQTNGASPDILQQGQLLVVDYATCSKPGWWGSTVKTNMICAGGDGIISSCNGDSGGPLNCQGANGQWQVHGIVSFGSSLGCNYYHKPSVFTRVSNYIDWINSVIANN

Row | Compound | k cat [1] | k cat/Km [2] | Km [3] | k cat [4]
1 | CC(C)C[C@H](NC(=O)[C@H](N)Cc1ccc(O)cc1)C(=O)N[C@@H](C(=O)N(C)c1ccc(C#C/C=C/c2ccc([N+](=O)[O-])c(O)c2)cc1)C(C)C | 3.6 s⁻¹ | 225000 M⁻¹ s⁻¹ | – | –
2 | Cathepsin B (Bos taurus), P07688 | – | – | 129 µM | –
3 | COCCOCCOCCOCCOC(=O)N[C@@H](C)C(=O)N[C@H](C)C(=O)N(C)c1ccc(C#C/C=C/c2ccc([N+](=O)[O-])c(O)c2)cc1 | – | 446000 M⁻¹ s⁻¹ | – | 145 s⁻¹

Source: ChEMBL document CHEMBL1131831, “A rapid method to identify exo-protease inhibitors” (Bioorg Med Chem Lett, 1999)
